Results taken from ChEMBL document CHEMBL1139252, “Inhibition of purple acid phosphatase with alpha-alkoxynaphthylmethylphosphonic acids” (Bioorg Med Chem Lett, 2009).

Columns and labels:
[1] = biological target: T1, Fe(3+)-Zn(2+) purple acid phosphatase (Phaseolus vulgaris, UniProt P80366); assay: Inhibition of red kidney bean PAP at pH 6.2
T1 sequence (P80366 whole entry): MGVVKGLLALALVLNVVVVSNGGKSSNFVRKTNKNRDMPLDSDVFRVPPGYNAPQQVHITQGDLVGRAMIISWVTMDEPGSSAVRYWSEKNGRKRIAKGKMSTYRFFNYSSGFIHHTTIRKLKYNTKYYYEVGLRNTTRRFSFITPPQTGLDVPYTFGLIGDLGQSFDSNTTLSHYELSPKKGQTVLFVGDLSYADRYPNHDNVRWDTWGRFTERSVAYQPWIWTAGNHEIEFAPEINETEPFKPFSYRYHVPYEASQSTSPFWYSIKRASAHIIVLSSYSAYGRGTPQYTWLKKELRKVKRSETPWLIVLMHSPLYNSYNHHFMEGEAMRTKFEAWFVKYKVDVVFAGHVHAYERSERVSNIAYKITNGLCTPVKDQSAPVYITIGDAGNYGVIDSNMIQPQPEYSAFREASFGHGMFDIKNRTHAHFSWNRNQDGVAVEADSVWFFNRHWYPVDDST
In short: (§1)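 Each enzyme was run at its own pH optimum: red kidney bean PAP at pH 6.2 and pig PAP at pH 4.9. IC50 values were determined experimentally. Separate inhibition constants were derived for binding to the free enzyme and to the enzyme–substrate complex.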

[2] = Inhibition of human PAP
[3] = Inhibition of pig PAP at pH 4.9; parameters: species or system Sus scrofa; in short: as §1

O=P(O)(O)C(O)c1cccc2ccccc12 (stereo not given)
IC50 [1]: 5000 µM

O=C(c1ccccc1)C(C(=O)c1ccccc1)(c1cccc2ccccc12)P(=O)(O)O
IC50 [2]: 1.4 µM

O=P(O)(O)Cc1cccc2ccccc12
IC50 [1]: > 7000 µM
IC50 [2]: 30 µM

CCCCCCCCOC(c1cccc2ccccc12)P(=O)(O)O (racemic)
IC50 [1]: 100 µM
IC50 [3]: 30 µM

CCCCCCCCCCOC(c1cccc2ccccc12)P(=O)(O)O (racemic)
IC50 [1]: 8 µM
IC50 [3]: 20 µM

CCCCCCOC(c1cccc2ccccc12)P(=O)(O)O (racemic)
IC50 [1]: 1000 µM
IC50 [3]: 430 µM
